The values below come from PubChem BioAssay AID504538 (Southern Research Specialized Biocontainment Screening …, 2011).

Molecules are shown by their SMILES. Calls of active or inactive are those of the source. No rule for the calls is given here.

In one experiment the test system is E. coli EV36 T7 phage lysis, OD600 3 h. Description: T7 lysis protection in EV36 bacteria – E. coli EV36, T7 phage, set 2, counter-screen for bacterial capsule biogenesis inhibitors, dose response (AID 504538).
Settings: not given
A digest of the protocol: (§1)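 Assay system: Escherichia coli EV36, K1 and K-12 hybrid strain | Buffer or medium: LB broth, overnight culture diluted 1:100 | Incubation: 1.5 h at 37 °C, then 3 h phage | Detection: Optical density at 600 nm, 3 h after phage infection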
In general terms: Counterscreens check selectivity or assay interference.
For orientation: IC50 means the concentration that gives 50% inhibition. Take `COc1cc(/C=N/N=C(N)N)ccc1OCc1ccccc1Cl`: the IC50 was 44 µM (inactive). Same read-out and setting: the figure for `NC(N)=N/N=C/c1ccc(OCc2ccccc2)cc1` is 45 µM (inactive).

Tested on in the next experiment: not listed separately
The description is as above. The settings on record: E. coli EV36 T7 phage lysis, OD600 3 h; at 100 µM (top of the series). In outline: as §1
With `O=C(Nc1cccc(C2=NCCN2)c1)Nc1cccc(C2=NCCN2)c1`, the phage lysis inhibition was 88.6% (inactive).

With `Cc1cccc(-c2cc(C(=O)O)c3ccccc3n2)c1`, the phage lysis inhibition was 102% (inactive).

For the compound `COc1ccc(-c2cc(C(=O)O)c3ccccc3n2)cc1`, the phage lysis inhibition was 102% (inactive). In the case of `CCN(CC)c1ccc2c(-c3ccc(S(=O)(=O)O)cc3S(=O)(=O)O)c3ccc(=[N+](CC)CC)cc-3oc2c1`, the phage lysis inhibition is 110% (inactive).

On to `N=C(N)SCCc1cccc(CCSC(=N)N)c1`, for which the phage lysis inhibition is 99.9% (inactive).

In the case of `O=C1c2c(O)ccc(O)c2C(=O)c2c(NCCNCCO)ccc(NCCNCCO)c21`, the phage lysis inhibition was 140% (inactive).
